{"source": "paper PMC7394305", "about": "(Journal for Immunotherapy of Cancer, 2020)", "key": {"[1]": {"test_system": "MCA205 tumors", "assay": "MCA205 tumors in immunodeficient NSG mice", "assay_type": "in vivo, mouse", "settings": "AZD4635 and anti-PD-L1 (D265A)", "method_in_brief": "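NSG mice got MCA205 cells sc (1×10^6 in PBS, right flank), with randomisation at 50–90 mm3. Treatment was oral test compound nanosuspension plus anti-PD-L1 (mIgG1 D265A, ip 10 mg/kg twice weekly). Tumor volume was measured twice weekly.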"}, "[2]": {"test_system": "OT-1 CD8+ T cells", "assay": "Ex vivo CD103+ DC isolation and OT-I T cell co-culture", "assay_type": "in vivo, mouse", "settings": "CD103+ DC from TdLN of MC38-OVA mice"}, "[3]": {"test_system": "MC38-OVA tumors", "assay": "Ex vivo stimulation cytokine flow cytometry of MC38-OVA tumors", "assay_type": "in vivo, mouse", "settings": "for IFN-γ, TNF-α, IL-2, granzyme B and CD107a on CD8+ T cells: PMA/ionomycin ex vivo stimulation", "method_in_brief": "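Dissociated MC38-OVA tumor cells were plated at 2–4e5 live cells/well in complete T cell medium. […] CD8+ T and NK cell cytokines and CD107a were then read by flow cytometry.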"}, "[4]": {"test_system": "OT-1 CD8+ T cells", "assay": "CD103+ DC co-culture with OT-1 CD8+ T cells", "assay_type": "cell-based, mouse"}, "[5]": {"test_system": "CD103+ DC", "assay": "Analysis of antigen presentation", "assay_type": "cell-based, mouse"}, "[6]": {"test_system": "monocyte-derived DCs", "assay": "Antigen-specific priming of HLA-A*0201 Melan-A CD8+ T cells", "assay_type": "cell-based, human"}, "[7]": {"test_system": "CD8+ T cells", "assay": "T cell IFNγ secretion assay", "assay_type": "cell-based, mouse", "settings": "for EC50: Mus musculus, T-cell"}, "[8]": {"test_system": "tumor draining LN cells", "assay": "ELISpot assay of tumor draining lymph node cells", "assay_type": "in vivo, mouse", "settings": "combination with anti-PD-L1; MC38-OVA tumor-bearing mice"}, "[9]": {"test_system": "CD103+ DC", "assay": "Pinocytosis assay", "assay_type": "cell-based, mouse", "method_in_brief": "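1e6 iDCs were incubated with Alexa 488–ovalbumin (50 µg/mL final) in complete T cell medium for 30 min at 37°C, with 4°C as negative control. Cells were washed twice in ice-cold DPBS, kept chilled and analysed by flow cytometry.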"}, "[10]": {"test_system": "MC38 tumors", "assay": "Tumor immunophenotyping flow cytometry of MC38 tumors", "assay_type": "in vivo, mouse"}, "[11]": {"test_system": "MC38-OVA tumors", "assay": "MC38-OVA syngeneic tumor model", "assay_type": "in vivo, mouse", "method_in_brief": "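C57BL/6 mice bore sc MC38-OVA (5×10^5 cells in PBS) and were randomised at 80–100 mm3. Anti-CD8 or rat IgG2b isotype was injected every 3 days. Mice also got oral test compound 50 mg/kg twice daily plus anti-PD-L1 10 mg/kg ip twice weekly. Tumor volume was tracked twice weekly.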"}, "[12]": {"test_system": "CD103+ DC", "assay": "CD103+ DC mouse bone marrow differentiation cultures", "assay_type": "cell-based"}, "[13]": {"test_system": "MC38 tumors", "assay": "Gene expression analysis of MC38 tumors", "assay_type": "in vivo, mouse", "settings": "14 days treatment", "method_in_brief": "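Mice bearing sc MC38 tumors were treated with test compound for 14 days. Tumor gene expression was profiled with the NanoString Mouse PanCancer Immune Profiling Panel.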"}, "[14]": {"test_system": "F4/80+ macrophages", "assay": "Mouse macrophage assay", "assay_type": "cell-based", "settings": "10 µM NECA"}, "[15]": {"settings": "AZD4635 + NECA, dead MC38-OVA tumor cells"}, "[16]": {"settings": "whole ovalbumin protein, AZD4635+NECA"}, "[17]": {"settings": "5 μM NECA, dead MC38-OVA tumor cells"}, "[18]": {"settings": "DC differentiated with 5 µM NECA, loaded with SIINFEKL peptide"}}, "note": "Read-outs that look alike come from different tables or passages of the source.", "data": [{"smiles": "Cc1cc(-c2nnc(N)nc2-c2ccc(F)cc2)cc(Cl)n1", "note": "[AZD4635]", "values": [{"measurement": "antitumor activity in immunodeficient mice", "setting": "[1]", "value": "completely abrogated"}, {"measurement": "proliferation of OT-1 CD8+ T cells", "setting": "[2]; anti-PD-L1+AZD4635 combination", "value": 53, "unit": "%"}, {"measurement": "proliferation of OT-1 CD8+ T cells", "setting": "[2]; single agent, vehicle 5.8%", "value": 28, "unit": "%"}, {"measurement": "NK cell IFN-γ production", "setting": "[3]; combination with anti-PD-L1", "value": "minimal increase"}, {"measurement": "NK cell TNF-α production and CD107a expression", "setting": "[3]; combination with anti-PD-L1", "value": "strong increase"}, {"measurement": "IFN-γ, TNF-α, IL-2, granzyme B and CD107a on CD8+ T cells", "setting": "[3]; combination with anti-PD-L1", "value": "most significantly increased"}, {"measurement": "IFN-γ, TNF-α, IL-2, granzyme B and CD107a on CD8+ T cells", "setting": "[3]; single agent", "value": "all enhanced"}, {"measurement": "restoration of CD107a and IFN-γ", "setting": "[4]; AZD4635 + NECA, SIINFEKL peptide", "value": "comparable to untreated cells"}, {"measurement": "CD107a response relative to responses elicited by untreated cells", "setting": "[4]; [15]", "value": 87, "unit": "%"}, {"measurement": "IFN-γ response compared with untreated cells", "setting": "[4]; [15]", "value": "not statistically different"}, {"measurement": "rescue of antigen presentation compared with NECA treatment", "setting": "[5]; SIINFEKL pulsed cultures, AZD4635 3 µM + NECA", "value": "twofold"}, {"measurement": "antigen presentation level versus untreated CD103+ DCs", "setting": "[5]; [16]", "value": "restored to a level comparable to untreated"}, {"measurement": "increase of antigen presentation compared with NECA", "setting": "[5]; [16]", "value": "nearly fivefold"}, {"measurement": "Melan-A26-35 tetramer positive CD8+ T cells", "setting": "[6]; 5 µM NECA, AZD4635 3 µM where given, tabulated, 4 donors, no NECA 32%", "value": 16, "unit": "%"}, {"measurement": "EC50", "setting": "[7]; read-out: EC50 restoration of IFN-γ secretion, 0.1 µM NECA", "value": 53, "unit": "nM"}, {"measurement": "EC50", "setting": "[7]; read-out: EC50 restoration of IFN-γ secretion, 1 µM NECA", "value": 598, "unit": "nM"}, {"measurement": "restoration of IFN-γ secretion", "setting": "[7]; in presence of NECA", "value": "back to baseline levels"}, {"measurement": "IFN-γ response to OVA and p15E peptides", "setting": "[8]", "value": "Strong activation of IFN-γ"}, {"measurement": "rescue of fluorescent OVA uptake", "setting": "[9]; AZD4635 3 µM with NECA", "value": "almost to levels in untreated control"}, {"measurement": "MHCII and CD86 expression on CD11c+ DCs and F4/80+ macrophages", "setting": "[10]; 14 days, single agent", "value": "increased expression"}, {"measurement": "intratumoral frequencies of DCs and macrophages", "setting": "[10]; 14 days, single agent", "value": "did not increase"}, {"measurement": "frequency of infiltrating CD8+ cytotoxic lymphocytes compared with vehicle", "setting": "[10]; in combination with anti-PD-L1", "value": "significantly increased"}, {"measurement": "tumor efficacy of combination", "setting": "[11]; AZD4635 50 mg/kg twice daily with αPD-L1 10 mg/kg", "value": "appreciable beneficial combination effect"}, {"measurement": "antitumor activity after depletion of CD8 T cells", "setting": "[11]; AZD4635+PD-L1 treatments, antimouse CD8 antibody", "value": "completely abrogated"}, {"measurement": "differentiation into CD103+ DC", "setting": "[12]; 3 µM AZD4635 then NECA", "value": "able to differentiate into CD103^+ DC efficiently"}, {"measurement": "expression of genes associated with immune activation relative to vehicle", "setting": "[13]", "value": "upregulated expression"}]}, {"smiles": "CCNC(=O)[C@H]1O[C@@H](n2cnc3c(N)ncnc32)[C@H](O)[C@@H]1O", "note": "[NECA, 5′-(N-ethylcarboxamido) adenosine]", "values": [{"measurement": "reduction of CD107a response", "setting": "[4]; [17]", "value": 75, "unit": "%"}, {"measurement": "reduction of IFN-γ response", "setting": "[4]; [17]", "value": 75, "unit": "%"}, {"measurement": "reduction of CD107a expression by OT-1 CD8+ T cells", "setting": "[4]; [18]", "value": 72, "unit": "%"}, {"measurement": "reduction of IFN-γ secretion by OT-1 CD8+ T cells", "setting": "[4]; [18]", "value": 60, "unit": "%"}, {"measurement": "antigen presentation compared with untreated CD103+ DC", "setting": "[5]; SIINFEKL pulsed cultures, NECA 5 µM", "value": "less than a third"}, {"measurement": "antigen presentation compared with untreated cells", "setting": "[5]; whole ovalbumin protein, NECA 5 µM", "value": "a log-fold reduced"}, {"measurement": "Melan-A26-35 tetramer positive CD8+ T cells", "setting": "[6]", "value": 2.5, "unit": "%"}, {"measurement": "reduction of cross-priming function of DCs", "setting": "[6]; 5 µM NECA", "value": "greater than 90%"}, {"measurement": "suppression of IFN-γ secretion", "setting": "[7]; 1 µM NECA, CD3/CD28 beads", "value": 80, "unit": "%"}, {"measurement": "reduction of fluorescent OVA uptake", "setting": "[9]; NECA 5 µM", "value": "~50", "unit": "%"}, {"measurement": "CD103+ cells", "setting": "[12]; 5 µM NECA, untreated 80%", "value": 57, "unit": "%"}, {"measurement": "suppression of MHCII expression relative to DMSO-treated controls", "setting": "[14]", "value": "> 90", "unit": "%"}]}]}
